Measurements pooled from the literature.
Each line is one published result; the experiments were not run side by side.
Target: Tyrosine-protein kinase CSK (CSK, Homo sapiens, UniProt P41240)

COc1ccnn2ncc(-c3ccnc(N(C)C)n3)c12
remaining binding (binding; 1 µM): 96%

Cc1ccc(-n2nc(C(C)(C)C)cc2NC(=O)Nc2ccc(-n3c(N)c(C(N)=O)c4nc5ccccc5nc43)cc2)cc1
remaining binding (cell-free assay; competition with immobilised ligand; 1 µM): 0.9%

CNC(=O)[C@@H]1CC[C@@H](n2c(-c3ccc4cnccc4c3)nc3ccc(C(=O)NCc4cccc(C(N)=O)c4)cc32)C1
remaining binding (binding; competition with immobilised ligand; 1 µM): 100%

CN1CCN(c2cnc3c(C4CCN(C(=O)c5ccc(OC(F)(F)F)cc5N)CC4)ncnc3c2)CC1
remaining binding (cell-free assay; competition with immobilised ligand; 1 µM): 100%

CN(CCCC(F)(F)F)c1nccc(-c2cnn3ncccc23)n1
remaining binding (binding; 1 µM): 91%

CCc1ccccc1C(=O)Nc1n[nH]c2c(C)c(F)c(C3C(C#N)=C(C)N(C)C(C)=C3C#N)cc12
remaining binding (cell-free assay; competition with immobilised ligand; 1 µM): 98%

COc1ncc2cc3ccccc3nc2c1C#N
remaining binding (cell-free assay; competition with immobilised ligand; 5 µM): 100%

C[C@H](NC(=O)c1cnc2n1[C@](C)(Cc1ccc(C#N)cc1)C(=O)N2c1cc(Cl)c(F)c(Cl)c1)C(=O)NC1(c2ccccn2)CC1
remaining binding (cell-free assay; competition with immobilised ligand; 1 µM): 100%

C[C@H]1CCN(c2nccc(-c3cnn4ncccc34)n2)C1
remaining binding (binding; 1 µM): 83%

O=C(NCC1CCOCC1)c1n[nH]cc1NC(=O)c1c(F)cccc1F
remaining binding (binding; competition with immobilised ligand; 1 µM): 98%

Cc1cnc(Nc2ccc(C(=O)N3CCC(N4CCCC4)CC3)cc2)nc1-c1cc2ccccc2s1
remaining binding (binding; competition with immobilised ligand; 1 µM): 62%

CC1CCCN1c1nccc(-c2cnn3ncccc23)n1 (stereo not drawn)
remaining binding (binding; 1 µM): 100%

FC(F)(F)Oc1cccc(-c2cnc3ccc(-c4ccncc4)nn23)c1
remaining binding (cell-free assay; competition with immobilised ligand; 5 µM): 86%

CS(=O)(=O)c1cc(C2(NC(=O)c3cncc4c3cnn4-c3ccc(F)cc3)CC2)ccn1
remaining binding (cell-free assay; competition with immobilised ligand; 1 µM): 95%

CN(C)c1nccc(-c2cnn3ncccc23)n1
remaining binding (binding; 1 µM): 68%

O=C(c1ccc(Nc2ncc(Cl)c(-c3cc4ccccc4s3)n2)cc1)N1CCC(N2CCCC2)CC1
remaining binding (binding; competition with immobilised ligand; 1 µM): 87%

c1cncc(-c2cccc(Nc3nccc(NC4CCCCC4)n3)c2)c1
remaining binding (binding; competition with immobilised ligand; 10 µM): 88%

O=C1CCc2cc(Nc3cc(OC4CCOCC4)c([N+](=O)[O-])cc3Cl)ccc2N1
remaining binding (cell-free assay; competition with immobilised ligand; 1 µM): 98%

N[C@H]1CCN(c2nccc(-c3cnn4ncccc34)n2)C1
remaining binding (binding; 1 µM): 100%

CC(=O)C1=C(C)N(c2cccc(C(F)(F)F)c2)C(=O)N[C@@H]1c1ccc(C#N)nc1
remaining binding (cell-free assay; competition with immobilised ligand; 1 µM): 90%

O=C(NCCCN1CCOCC1)c1ccc(Nc2nccc(-c3cc4ccccc4s3)n2)cc1
remaining binding (binding; competition with immobilised ligand; 1 µM): 90%
